Laboratory results as given in ChEMBL document CHEMBL1135423, “Acyl-protected hydroxylamines as spin label generators for EPR brain imaging” (J Med Chem, 2002).

How the values were obtained:
Format in all cases: ADME, organism-based
Mus musculus [1] = assay: Biodistribution in mice as total concentration of both oxidized and reduced forms in blood and animals were sacrificed 10 minutes after ip administration in DMSO solution; conditions: in vivo
Procedure, shortened: (§1)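 Female C3H HenMTV⁻ mice (6-8 weeks old, 22-25 g; three per time point) were given an ip injection of 500 µL of 40 mM compound. They were euthanized at 10 or 60 min. Brain, heart, liver, kidney, spleen and blood were excised and each homogenized in ice-cold PBS. One half of each homogenate received K₃[Fe(CN)₆] (final 1 mM) to oxidize hydroxylamine to nitroxide. Total nitroxide plus hydroxylamine was read from EPR signal intensity.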

Mus musculus [2] = assay: Biodistribution of compound (oxidized form) in brain tissue, animals were sacrificed 60 minutes after dosing, in DMSO sol.; conditions: in vivo, 1 h
Procedure, shortened: (§2)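 In female C3H HenMTV⁻ mice (6-8 weeks, 22-25 g; three per time point), compound was injected ip as 500 µL of 40 mM solution. Animals were killed 10 or 60 min later. Brain, heart, liver, kidney, spleen and blood were removed and each homogenized in ice-cold PBS. Nitroxide (oxidized form) was quantified by EPR signal intensity in the half of each homogenate not treated with ferricyanide.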

Mus musculus [3] = assay: Biodistribution of compound (oxidized form) in kidney tissue, animals were sacrificed 10 minutes after dosing, in DMSO sol.; conditions: in vivo; procedure, shortened: as §2
Mus musculus [4] = assay: Biodistribution of compound (oxidized form) in heart tissue, animals were sacrificed 60 minutes after dosing, in DMSO sol.; conditions: in vivo, 1 h; procedure, shortened: as §2
Mus musculus [5] = assay: Biodistribution in mice as total concentration of both oxidized and reduced forms in spleen and animals were sacrificed 10 minutes after ip administration in DMSO solution; conditions: in vivo; procedure, shortened: as §1
Mus musculus [6] = assay: Biodistribution of compound (oxidized form) in blood tissue, animals were sacrificed 10 minutes after dosing, in DMSO sol.; conditions: in vivo; procedure, shortened: as §2
Mus musculus [7] = assay: Biodistribution of compound (oxidized form) in spleen tissues, animals were sacrificed 60 minutes after dosing, in DMSO sol.; conditions: in vivo, 1 h; procedure, shortened: as §2
Mus musculus [8] = assay: Biodistribution of compound (oxidized form) in heart tissue, animals were sacrificed 10 minutes after dosing, in DMSO sol.; conditions: in vivo; procedure, shortened: as §2
Mus musculus [9] = assay: Biodistribution in mice as total concentration of both oxidized and reduced forms in brain tissues, animals were sacrificed 60 minutes after dosing, in DMSO sol.; conditions: in vivo, 1 h; procedure, shortened: as §1
Mus musculus [10] = assay: Biodistribution in mice as total concentration of both oxidized and reduced forms in heart tissues, animals were sacrificed 10 minutes after dosing, in DMSO sol.; conditions: in vivo; procedure, shortened: as §1
Mus musculus [11] = assay: Biodistribution of compound (oxidized form) in kidney tissue, animals were sacrificed 60 minutes after dosing, in DMSO sol.; conditions: in vivo, 1 h; procedure, shortened: as §2
Mus musculus [12] = assay: Biodistribution in mice as total concentration of both oxidized and reduced forms in heart tissues, animals were sacrificed 60 minutes after dosing, in DMSO sol.; conditions: in vivo, 1 h; procedure, shortened: as §1
Mus musculus [13] = assay: Biodistribution in mice as total concentration of both oxidized and reduced forms in kidney and animals were sacrificed 10 minutes after dosing, in DMSO sol.; conditions: in vivo; procedure, shortened: as §1
Mus musculus [14] = assay: Biodistribution of compound (oxidized form) in liver tissues, animals were sacrificed 60 minutes after dosing, in DMSO sol.; conditions: in vivo, 1 h; procedure, shortened: as §2
Mus musculus [15] = assay: Biodistribution in mice as total concentration of both oxidized and reduced forms in blood tissues, animals were sacrificed 60 minutes after dosing, in DMSO sol.; conditions: in vivo, 1 h; procedure, shortened: as §1
Mus musculus [16] = assay: Biodistribution in mice as total concentration of both oxidized and reduced forms in liver tissues, animals were sacrificed 60 minutes after dosing, in DMSO sol.; conditions: in vivo, 1 h; procedure, shortened: as §1
Mus musculus [17] = assay: Biodistribution of compound (oxidized form) in blood tissues, animals were sacrificed 60 minutes after dosing, in DMSO sol.; conditions: in vivo, 1 h; procedure, shortened: as §2
Mus musculus [18] = assay: Biodistribution of compound (oxidized form) in brain tissue, animals were sacrificed 10 minutes after dosing, in DMSO sol.; conditions: in vivo; procedure, shortened: as §2
Mus musculus [19] = assay: Biodistribution of compound (oxidized form) in liver tissue, animals were sacrificed 10 minutes after dosing, in DMSO sol.; conditions: in vivo; procedure, shortened: as §2
Mus musculus [20] = assay: Biodistribution in mice as total concentration of both oxidized and reduced forms in kidney tissues, animals were sacrificed 60 minutes after dosing, in DMSO sol.; conditions: in vivo, 1 h; procedure, shortened: as §1
Mus musculus [21] = assay: Biodistribution of compound (total concentration of both oxidized and reduced forms) in brain tissues, animals were sacrificed 10 minutes after dosing, in DMSO; conditions: in vivo
Procedure, shortened: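 Female C3H HenMTV⁻ mice (6-8 weeks old, 22-25 g; three per time point) got one i.p. injection of 500 µL of 40 mM compound. They were euthanized at 10 or 60 min. Organs and blood were excised and homogenized separately in ice-cold PBS. One half of each homogenate received K₃[Fe(CN)₆] (final 1 mM) to oxidize hydroxylamine. Total nitroxide plus hydroxylamine was quantified by EPR signal intensity.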

Mus musculus [22] = assay: Biodistribution of compound (oxidized form) in spleen tissue, animals were sacrificed 10 minutes after dosing, in DMSO sol.; conditions: in vivo; procedure, shortened: as §2
Mus musculus [23] = assay: Biodistribution in mice as total concentration of both oxidized and reduced forms in liver and animals were sacrificed 10 minutes after dosing, in DMSO sol.; conditions: in vivo; procedure, shortened: as §1
Mus musculus [24] = assay: Biodistribution in mice as total concentration of both oxidized and reduced forms in spleen tissues, animals were sacrificed 60 minutes after dosing, in DMSO sol.; conditions: in vivo, 1 h; procedure, shortened: as §1

Biodistribution (Mus musculus [1]): 100 nM (g of tissue)-1 | Biodistribution (Mus musculus [2]): 5 nM (g of tissue)-1 | Biodistribution (Mus musculus [3]): 0 nM (g of tissue)-1 | Biodistribution (Mus musculus [4]): 0 nM (g of tissue)-1 | Biodistribution (Mus musculus [5]): 100 nM (g of tissue)-1 | Biodistribution (Mus musculus [6]): 0 nM (g of tissue)-1 | Biodistribution (Mus musculus [7]): 0 nM (g of tissue)-1 | Biodistribution (Mus musculus [8]): 0 nM (g of tissue)-1 | Biodistribution (Mus musculus [9]): 25 nM (g of tissue)-1 | Biodistribution (Mus musculus [10]): 10 nM (g of tissue)-1 | Biodistribution (Mus musculus [11]): 0 nM (g of tissue)-1 | Biodistribution (Mus musculus [12]): 25 nM (g of tissue)-1 | Biodistribution (Mus musculus [13]): 400 nM (g of tissue)-1 | Biodistribution (Mus musculus [14]): 0 nM (g of tissue)-1 | Biodistribution (Mus musculus [15]): 25 nM (g of tissue)-1 | Biodistribution (Mus musculus [16]): 30 nM (g of tissue)-1 | Biodistribution (Mus musculus [17]): 0 nM (g of tissue)-1 | Biodistribution (Mus musculus [18]): 2 nM (g of tissue)-1 | Biodistribution (Mus musculus [19]): 0 nM (g of tissue)-1 | Biodistribution (Mus musculus [20]): 25 nM (g of tissue)-1 | Biodistribution (Mus musculus [21]): 0 nM (g of tissue)-1 | Biodistribution (Mus musculus [22]): 0 nM (g of tissue)-1 | Biodistribution (Mus musculus [23]): 50 nM (g of tissue)-1 | Biodistribution (Mus musculus [24]): 25 nM (g of tissue)-1
SMILES: COC(=O)C1CC(C)(C)N(OC(C)=O)C(C)(C)C1
